Measurements taken from ChEMBL document CHEMBL1137490, “Design, synthesis and cardioprotective effect of a new class of dual-acting agents: phenolic tetrahydro-beta-carboline RGD peptidomimetic conjugates” (Bioorg Med Chem, 2007).
Residues, ends and D or L forms follow the SMILES beside them.

How the values were obtained:
Rattus norvegicus [1] = species: Rattus norvegicus; assay: Antithrombotic effect in Wistar rat assessed as reduction in wet thrombus mass at 5 umol/L; type: functional
Outline: (§1)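 Male Wistar rats 250-300 g, sodium pentobarbital 80.0 mg/kg ip; arteriovenous shunt (polyethylene tube with weighed 6 cm thread, sodium heparin 50 IU/mL in NS) from right carotid to left jugular vein. Compound dissolved in NS just before use, kept on ice, injected via tube; NS vehicle. Blood flowed 15 min; wet thrombus weighed, dry weight after 2 weeks in desiccator.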

PC-12 [2] = assay: Scavenging activity against […] generation in rat PC12 cells assessed as cell survival by MTT assay; type: functional, cell-based
Outline: (§2)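 PC12 cells in DMEM with 10% heat-inactivated horse serum, 5% FBS, 1.0 mM pyruvate, penicillin/streptomycin, 37 °C, 5% CO2; seeded 20,000/well on poly-L-lysine, 24 h attachment. Pretreated 1 h with 12.5–200 µM. Insult: 2 mM SNP 2 h (NO), 1 mM H2O2 1 h, or 1 mM H2O2/30 µM Fe(II) 1 h (•OH). For SNP, fresh media then 14 h culture. Survival by MTT; EC50 (µM).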

Aorta [3] = assay: Scavenging activity against nitric oxide radical generation in Wistar rat aortic strips cells assessed as inhibition of acetylcholine-induced vasorelaxation at 0.01 umol/L
PC-12 [4] = assay: Scavenging activity against nitric oxide radical generation in rat PC12 cells assessed as cell survival by MTT assay; type: functional, cell-based; outline: as §2
Aorta [5] = assay: Scavenging activity against nitric oxide radical generation in Wistar rat aortic strips cells assessed as inhibition of acetylcholine-induced vasorelaxation at 0.1 umol/L
PC-12 [6] = assay: Scavenging activity against hydrogen peroxide radical generation in rat PC12 cells assessed as cell survival by MTT assay; type: functional, cell-based; outline: as §2
Aorta [7] = assay: Scavenging activity against nitric oxide radical generation in Wistar rat aortic strips cells assessed as inhibition of acetylcholine-induced vasorelaxation at 1 umol/L; type: functional, tissue-based
Outline: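 Rat aortic strips in 37 °C oxygenated (95% O2/5% CO2) Krebs, pH 7.4, on tension transducers. Precontracted with noradrenaline (final 10^-9 mol/L), washed, stabilized 30 min, recontracted; at peak, compound in water (final 10^-6 mol/L) or NS added, then ACh (final 10^-6 mol/L). Percent inhibition of ACh-induced relaxation recorded.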

Rattus norvegicus [8] = species: Rattus norvegicus; assay: Antithrombotic effect in Wistar rat assessed as reduction in dry thrombus mass at 5 umol/L; type: functional; outline: as §1
Rattus norvegicus [9] = species: Rattus norvegicus; assay: Protective effect in sham ischemia reperfusion Wistar rat model assessed as malondialdehyde per mg of protein; type: functional
Rattus norvegicus [10] = species: Rattus norvegicus; assay: Protective effect in ischemia reperfusion Wistar rat model assessed as malondialdehyde per mg of protein; type: functional
Rattus norvegicus [11] = assay: Reduction in infarct size in ischemia reperfusion Wistar rat model assessed as infarct size over risk zone at 10 mg/kg; type: functional; design: scale not given: the % may be the effect or the level left
Outline: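 Male Wistar rats 250-300 g, pentobarbital 80.0 mg/kg ip; left coronary artery occluded 30 min by snare, then 120 min reperfusion. Compound 10 mg/kg in DMSO–0.9% NaCl (1:103 v/v) infused transjugularly 15 min before occlusion. Ventricular 1 mm slices stained with 1% TTC 15 min at 37 °C, with Evans blue for area at risk; infarct/risk zone %, n = 8, mean ± SE, t-test.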

SMILES: COc1cc(C2N[C@H](C(=O)O)Cc3c2[nH]c2ccccc32)cc(OC)c1O (stereo partly drawn)
- Activity (Rattus norvegicus [1]): 44.01 mg
- EC50 (PC-12 [2]): 85.9 µM
- inhibition (Aorta [3]): 10.8%
- EC50 (PC-12 [4]): 88.4 µM
- inhibition (Aorta [5]): 55.3%
- EC50 (PC-12 [6]): 34.5 µM
- inhibition (Aorta [7]): 81%
- Activity (Rattus norvegicus [8]): 8.03 mg

SMILES: COc1cc(C2N[C@H](C(=O)N[C@@H](CCCNC(=N)N)C(=O)NNCC(=O)N[C@H](CC(=O)O)C(=O)N[C@H](C(=O)O)C(C)C)Cc3c2[nH]c2ccccc32)cc(OC)c1O (stereo partly drawn)
- inhibition (Aorta [3]): 14.1%
- inhibition (Aorta [5]): 71%
- inhibition (Aorta [7]): 95.8%

SMILES: COc1cc(C2N[C@H](C(=O)NN(CCCNC(=N)N)CC(=O)NCC(=O)N[C@@H](CC(=O)O)C(=O)N[C@H](C(=O)O)C(C)C)Cc3c2[nH]c2ccccc32)cc(OC)c1O (stereo partly drawn) [listing 1 of 2 here]
- EC50 (PC-12 [2]): 95.1 µM
- EC50 (PC-12 [4]): 96.5 µM
- EC50 (PC-12 [6]): 75.4 µM

SMILES: CC(C)[C@H](NC(=O)CN(CC(=O)O)NC(=O)CNC(=O)[C@@H](N)CCCNC(=N)N)C(=O)O
- Activity (Rattus norvegicus [1]): 41.8 mg
- Activity (Rattus norvegicus [8]): 7.83 mg

SMILES: COc1cc(C2N[C@H](C(=O)N[C@@H](CCCNC(=N)N)C(=O)NCC(=O)NN(CC(=O)O)CC(=O)N[C@H](C(=O)O)C(C)C)Cc3c2[nH]c2ccccc32)cc(OC)c1O (stereo partly drawn)
- Activity (Rattus norvegicus [1]): 25.46 mg
- EC50 (PC-12 [2]): 93.2 µM
- inhibition (Aorta [3]): 13%
- EC50 (PC-12 [4]): 90.2 µM
- inhibition (Aorta [5]): 63.7%
- EC50 (PC-12 [6]): 45.7 µM
- inhibition (Aorta [7]): 90.1%
- Activity (Rattus norvegicus [8]): 4.85 mg

SMILES: COc1cc(C2N[C@H](C(=O)N[C@@H](CCCNC(=N)N)C(=O)NNCC(=O)N[C@@H](CC(=O)O)C(=O)N[C@H](C(=O)O)C(C)C)Cc3c2[nH]c2ccccc32)cc(OC)c1O (stereo partly drawn) [listing 1 of 2 here]
- EC50 (PC-12 [2]): 90.3 µM
- EC50 (PC-12 [4]): 91.2 µM
- EC50 (PC-12 [6]): 41.2 µM

SMILES: COc1cc(C2N[C@H](C(=O)NN(CCCNC(=N)N)CC(=O)NCC(=O)N[C@@H](CC(=O)O)C(=O)N[C@H](C(=O)O)C(C)C)Cc3c2[nH]c2ccccc32)cc(OC)c1O (stereo partly drawn) [listing 2 of 2 here]
- Activity (Rattus norvegicus [1]): 21.05 mg
- Activity (Rattus norvegicus [9]): 2.52 nmol/mg
- Activity (Rattus norvegicus [10]): 2.91 nmol/mg
- Activity (Rattus norvegicus [8]): 2.23 mg
- Activity (Rattus norvegicus [11]): 35%

SMILES: COc1cc(C2N[C@H](C(=O)N[C@@H](CCCNC(=N)N)C(=O)NNCC(=O)N[C@@H](CC(=O)O)C(=O)N[C@H](C(=O)O)C(C)C)Cc3c2[nH]c2ccccc32)cc(OC)c1O (stereo partly drawn) [listing 2 of 2 here]
- Activity (Rattus norvegicus [1]): 24.54 mg
- Activity (Rattus norvegicus [8]): 3.79 mg

SMILES: COc1cc(C2N[C@H](C(=O)NN(CCCNC(=N)N)CC(=O)NCC(=O)N[C@H](CC(=O)O)C(=O)N[C@H](C(=O)O)C(C)C)Cc3c2[nH]c2ccccc32)cc(OC)c1O (stereo partly drawn)
- inhibition (Aorta [3]): 28.3%
- inhibition (Aorta [5]): 75.3%
- inhibition (Aorta [7]): 97.2%

SMILES: CC(C)[C@H](NC(=O)[C@H](CC(=O)O)NC(=O)CNC(=O)CN(N)CCCNC(=N)N)C(=O)O
- Activity (Rattus norvegicus [1]): 27.04 mg
- Activity (Rattus norvegicus [8]): 4.39 mg

SMILES: CC(C)[C@H](NC(=O)[C@H](CC(=O)O)NC(=O)CNNC(=O)[C@@H](N)CCCNC(=N)N)C(=O)O
- Activity (Rattus norvegicus [1]): 34.98 mg
- Activity (Rattus norvegicus [8]): 7.05 mg

SMILES: CC(C)[C@H](NC(=O)[C@H](CC(=O)O)NC(=O)CNC(=O)[C@@H](N)CCCNC(=N)N)C(=O)O (H-RGDV-OH)
- Activity (Rattus norvegicus [1]): 35.75 mg
- Activity (Rattus norvegicus [8]): 6.78 mg
